system: not listed separately; test: Cytotoxicity against mock-infected human MT4 cells after 96 hrs by MTT assay; format: cell-based; details: not given
Procedure, shortened: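 Exponentially growing MT-4 cells were seeded at 1 × 10^5 cells/mL in RPMI-1640 with 10% FBS and held at 37 °C, 5% CO2 with serial compound dilutions. Viability was read by MTT after 96 h. CC50 from linear regression against untreated controls.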

Row | SMILES | CC50 at 96 h [µM]
1 | c1ccc2c(c1)Cn1c(nc3ccccc31)-c1ccccc1-2 | 44
2 | Clc1ccc(Cc2nc3cc(Cl)c(Cl)cc3n2C[C@@H]2CCCN3CCCC[C@H]23)cc1Cl | 9
3 | Clc1cc2nc(Cc3ccc(Br)cc3)n(C[C@@H]3CCCN4CCCC[C@H]34)c2cc1Cl | 12
4 | FC(F)(F)c1ccc2c(c1)nc(Cc1ccc(Cl)cc1)n2C[C@@H]1CCCN2CCCC[C@H]12 | 6

system: Poliovirus 1; test: Antiviral activity against Poliovirus type 1 Sabin strain infected in african green monkey Vero 76 cells assessed as reduction in plaque number after 2 days by plaque reduction assay; format: functional, organism-based; details: Enterovirus C, 48 h

Row | SMILES | EC50 [µM]
5 | c1ccc2c(c1)Cn1c(nc3ccccc31)-c1ccccc1-2 | > 100
6 | Clc1ccc(Cc2nc3cc(Cl)c(Cl)cc3n2C[C@@H]2CCCN3CCCC[C@H]23)cc1Cl | > 100
7 | Clc1cc2nc(Cc3ccc(Br)cc3)n(C[C@@H]3CCCN4CCCC[C@H]34)c2cc1Cl | > 100
8 | FC(F)(F)c1ccc2c(c1)nc(Cc1ccc(Cl)cc1)n2C[C@@H]1CCCN2CCCC[C@H]12 | > 100

system: Reovirus sp.; test: Antiviral activity against Reovirus type-1 infected in BHK21 cells assessed as inhibition of virus-induced cytopathogenicity after 3 to 4 days by MTT assay; format: functional, organism-based; details: BHK-21

Row | SMILES | EC50 [µM]
9 | c1ccc2c(c1)Cn1c(nc3ccccc31)-c1ccccc1-2 | > 100
10 | Clc1ccc(Cc2nc3cc(Cl)c(Cl)cc3n2C[C@@H]2CCCN3CCCC[C@H]23)cc1Cl | > 100
11 | Clc1cc2nc(Cc3ccc(Br)cc3)n(C[C@@H]3CCCN4CCCC[C@H]34)c2cc1Cl | > 100
12 | FC(F)(F)c1ccc2c(c1)nc(Cc1ccc(Cl)cc1)n2C[C@@H]1CCCN2CCCC[C@H]12 | > 100

system: Vaccinia virus; test: Antiviral activity against Vaccinia Virus infected in african green monkey Vero 76 cells assessed as reduction in plaque number after 3 days by plaque reduction assay; format: functional, organism-based; details: Orthopoxvirus vaccinia, 72 h

Row | SMILES | EC50 [µM]
13 | c1ccc2c(c1)Cn1c(nc3ccccc31)-c1ccccc1-2 | > 100
14 | Clc1ccc(Cc2nc3cc(Cl)c(Cl)cc3n2C[C@@H]2CCCN3CCCC[C@H]23)cc1Cl | > 100
15 | Clc1cc2nc(Cc3ccc(Br)cc3)n(C[C@@H]3CCCN4CCCC[C@H]34)c2cc1Cl | > 100
16 | FC(F)(F)c1ccc2c(c1)nc(Cc1ccc(Cl)cc1)n2C[C@@H]1CCCN2CCCC[C@H]12 | > 100

system: Human alphaherpesvirus 1; test: Antiviral activity against HSV1 infected in african green monkey Vero 76 cells assessed as reduction in plaque number after 3 days by plaque reduction assay; format: functional, organism-based; details: Human alphaherpesvirus 1, Vero, 72 h

Row | SMILES | EC50 [µM]
17 | c1ccc2c(c1)Cn1c(nc3ccccc31)-c1ccccc1-2 | > 100
18 | Clc1ccc(Cc2nc3cc(Cl)c(Cl)cc3n2C[C@@H]2CCCN3CCCC[C@H]23)cc1Cl | > 100
19 | Clc1cc2nc(Cc3ccc(Br)cc3)n(C[C@@H]3CCCN4CCCC[C@H]34)c2cc1Cl | > 100
20 | FC(F)(F)c1ccc2c(c1)nc(Cc1ccc(Cl)cc1)n2C[C@@H]1CCCN2CCCC[C@H]12 | > 100

system: Human immunodeficiency virus 1; test: Antiviral activity against HIV1 infected in human MT4 cells assessed as inhibition of virus-induced cytopathogenicity after 4 days by MTT assay; format: functional, organism-based; details: Human immunodeficiency virus 1, MT4, 96 h
Procedure, shortened: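 MT-4 cells (1 × 10^4/well in RPMI) were infected acutely with HIV-1 IIIB, 100 CCID50 (m.o.i. 0.01), with serial dilutions from 100 µM, 1:5. After 4 days at 37 °C, protection from virus-induced cytopathogenicity was read by MTT. EC50 came from linear regression against untreated controls.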

Row | SMILES | EC50 [µM]
21 | c1ccc2c(c1)Cn1c(nc3ccccc31)-c1ccccc1-2 | > 100
22 | Clc1ccc(Cc2nc3cc(Cl)c(Cl)cc3n2C[C@@H]2CCCN3CCCC[C@H]23)cc1Cl | > 100
23 | Clc1cc2nc(Cc3ccc(Br)cc3)n(C[C@@H]3CCCN4CCCC[C@H]34)c2cc1Cl | > 100
24 | FC(F)(F)c1ccc2c(c1)nc(Cc1ccc(Cl)cc1)n2C[C@@H]1CCCN2CCCC[C@H]12 | > 100

system: Yellow fever virus; test: Antiviral activity against Yellow fever virus infected in BHK21 cells assessed as inhibition of virus-induced cytopathogenicity after 3 to 4 days by MTT assay; format: functional, organism-based; details: BHK-21

Row | SMILES | EC50 [µM]
25 | c1ccc2c(c1)Cn1c(nc3ccccc31)-c1ccccc1-2 | > 100
26 | Clc1ccc(Cc2nc3cc(Cl)c(Cl)cc3n2C[C@@H]2CCCN3CCCC[C@H]23)cc1Cl | > 100
27 | Clc1cc2nc(Cc3ccc(Br)cc3)n(C[C@@H]3CCCN4CCCC[C@H]34)c2cc1Cl | > 100
28 | FC(F)(F)c1ccc2c(c1)nc(Cc1ccc(Cl)cc1)n2C[C@@H]1CCCN2CCCC[C@H]12 | > 100

system: not listed separately; test: Selectivity index, ratio of CC50 for african green monkey Vero 76 cells to EC50 for Respiratory syncytial virus; format: toxicity, cell-based; details: read-out: Ratio CC50/EC50
Procedure, shortened: (§1)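 Mock-infected Vero-76 cells were tested in parallel on the same 24-well plates as the plaque assays (seeding 4 × 10^5 cells/mL, D-MEM with FBS), with serial compound dilutions at 37 °C, 5% CO2. Viability was read after 48–96 h by crystal violet staining. CC50 by linear regression; selectivity index = Vero-76 CC50/EC50 for CVB-5 or RSV.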

Row | SMILES | selectivity ratio
29 | c1ccc2c(c1)Cn1c(nc3ccccc31)-c1ccccc1-2 | 8.89
30 | Clc1ccc(Cc2nc3cc(Cl)c(Cl)cc3n2C[C@@H]2CCCN3CCCC[C@H]23)cc1Cl | > 8.33
31 | Clc1cc2nc(Cc3ccc(Br)cc3)n(C[C@@H]3CCCN4CCCC[C@H]34)c2cc1Cl | > 11.1
32 | FC(F)(F)c1ccc2c(c1)nc(Cc1ccc(Cl)cc1)n2C[C@@H]1CCCN2CCCC[C@H]12 | > 6.67

system: not listed separately; test: Selectivity index, ratio of CC50 for african green monkey Vero 76 cells to EC50 for Coxsackievirus B5; format: toxicity, cell-based; details: read-out: Ratio CC50/EC50; procedure, shortened: as §1

Row | SMILES | selectivity ratio
33 | Clc1ccc(Cc2nc3cc(Cl)c(Cl)cc3n2C[C@@H]2CCCN3CCCC[C@H]23)cc1Cl | > 11.1
34 | Clc1cc2nc(Cc3ccc(Br)cc3)n(C[C@@H]3CCCN4CCCC[C@H]34)c2cc1Cl | > 2
35 | FC(F)(F)c1ccc2c(c1)nc(Cc1ccc(Cl)cc1)n2C[C@@H]1CCCN2CCCC[C@H]12 | > 7.69

system: Respiratory syncytial virus; test: Antiviral activity against Respiratory syncytial virus infected in african green monkey Vero 76 cells assessed as reduction in plaque number after 5 days by plaque reduction assay; format: functional, organism-based; details: human respiratory syncytial virus, 120 h

Row | SMILES | EC50 [µM]
36 | c1ccc2c(c1)Cn1c(nc3ccccc31)-c1ccccc1-2 | 9
37 | Clc1ccc(Cc2nc3cc(Cl)c(Cl)cc3n2C[C@@H]2CCCN3CCCC[C@H]23)cc1Cl | 12
38 | Clc1cc2nc(Cc3ccc(Br)cc3)n(C[C@@H]3CCCN4CCCC[C@H]34)c2cc1Cl | 9
39 | FC(F)(F)c1ccc2c(c1)nc(Cc1ccc(Cl)cc1)n2C[C@@H]1CCCN2CCCC[C@H]12 | 15

system: Vesicular stomatitis virus; test: Antiviral activity against Vesicular stomatitis virus infected in african green monkey Vero 76 cells assessed as reduction in plaque number after 2 days by plaque reduction assay; format: functional, organism-based; details: 48 h

Row | SMILES | EC50 [µM]
40 | c1ccc2c(c1)Cn1c(nc3ccccc31)-c1ccccc1-2 | > 100
41 | Clc1ccc(Cc2nc3cc(Cl)c(Cl)cc3n2C[C@@H]2CCCN3CCCC[C@H]23)cc1Cl | > 100
42 | Clc1cc2nc(Cc3ccc(Br)cc3)n(C[C@@H]3CCCN4CCCC[C@H]34)c2cc1Cl | > 100
43 | FC(F)(F)c1ccc2c(c1)nc(Cc1ccc(Cl)cc1)n2C[C@@H]1CCCN2CCCC[C@H]12 | > 100

system: Coxsackievirus B5; test: Antiviral activity against Coxsackievirus B5 infected in african green monkey Vero 76 cells assessed as reduction in plaque number after 3 days by plaque reduction assay; format: functional, organism-based; details: Enterovirus B, 72 h

Row | SMILES | EC50 [µM]
44 | c1ccc2c(c1)Cn1c(nc3ccccc31)-c1ccccc1-2 | > 100
45 | Clc1ccc(Cc2nc3cc(Cl)c(Cl)cc3n2C[C@@H]2CCCN3CCCC[C@H]23)cc1Cl | 9
46 | Clc1cc2nc(Cc3ccc(Br)cc3)n(C[C@@H]3CCCN4CCCC[C@H]34)c2cc1Cl | 50
47 | FC(F)(F)c1ccc2c(c1)nc(Cc1ccc(Cl)cc1)n2C[C@@H]1CCCN2CCCC[C@H]12 | 13

system: not listed separately; test: Cytotoxicity against mock-infected BHK21 cells after 48 to 96 hrs by MTT assay; format: functional; details: Mesocricetus auratus, BHK-21
Procedure, shortened: (§2)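 Mock-infected MDBK (6 × 10^5 cells/mL; MEM-E, 10% horse serum, 1 mM pyruvate) or BHK (1 × 10^6 cells/mL; MEM-E, 10% FBS) cells were incubated at 37 °C, 5% CO2 with serial dilutions from 100 µM, 1:5. Viability by MTT after 48–96 h. CC50 from linear regression against untreated controls.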

Row | SMILES | CC50 [µM]
48 | c1ccc2c(c1)Cn1c(nc3ccccc31)-c1ccccc1-2 | 20
49 | Clc1ccc(Cc2nc3cc(Cl)c(Cl)cc3n2C[C@@H]2CCCN3CCCC[C@H]23)cc1Cl | 52
50 | Clc1cc2nc(Cc3ccc(Br)cc3)n(C[C@@H]3CCCN4CCCC[C@H]34)c2cc1Cl | 70
51 | FC(F)(F)c1ccc2c(c1)nc(Cc1ccc(Cl)cc1)n2C[C@@H]1CCCN2CCCC[C@H]12 | 20

system: Bovine viral diarrhea virus 1; test: Antiviral activity against Bovine viral diarrhea virus infected in MDBK cells assessed as inhibition of virus-induced cytopathogenicity after 3 to 4 days by MTT assay; format: functional, organism-based; details: Bovine viral diarrhea virus isolates and strains

Row | SMILES | EC50 [µM]
52 | c1ccc2c(c1)Cn1c(nc3ccccc31)-c1ccccc1-2 | > 100
53 | Clc1ccc(Cc2nc3cc(Cl)c(Cl)cc3n2C[C@@H]2CCCN3CCCC[C@H]23)cc1Cl | > 100
54 | Clc1cc2nc(Cc3ccc(Br)cc3)n(C[C@@H]3CCCN4CCCC[C@H]34)c2cc1Cl | > 100
55 | FC(F)(F)c1ccc2c(c1)nc(Cc1ccc(Cl)cc1)n2C[C@@H]1CCCN2CCCC[C@H]12 | > 100

system: not listed separately; test: Cytotoxicity against mock-infected MDBK cells after 48 to 96 hrs by MTT assay; format: cell-based, Bos taurus; details: cattle; procedure, shortened: as §2

Row | SMILES | CC50 [µM]
56 | c1ccc2c(c1)Cn1c(nc3ccccc31)-c1ccccc1-2 | 23
57 | Clc1ccc(Cc2nc3cc(Cl)c(Cl)cc3n2C[C@@H]2CCCN3CCCC[C@H]23)cc1Cl | 46
58 | Clc1cc2nc(Cc3ccc(Br)cc3)n(C[C@@H]3CCCN4CCCC[C@H]34)c2cc1Cl | 58
59 | FC(F)(F)c1ccc2c(c1)nc(Cc1ccc(Cl)cc1)n2C[C@@H]1CCCN2CCCC[C@H]12 | 54

system: not listed separately; test: Cytotoxicity against mock-infected african green monkey Vero 76 cells after 48 to 96 hrs by MTT assay; format: cell-based; details: chlorocebus sabaeus, mock-infected Vero 76 cells

Row | SMILES | CC50 [µM]
60 | c1ccc2c(c1)Cn1c(nc3ccccc31)-c1ccccc1-2 | 80
61 | Clc1ccc(Cc2nc3cc(Cl)c(Cl)cc3n2C[C@@H]2CCCN3CCCC[C@H]23)cc1Cl | > 100
62 | Clc1cc2nc(Cc3ccc(Br)cc3)n(C[C@@H]3CCCN4CCCC[C@H]34)c2cc1Cl | > 100
63 | FC(F)(F)c1ccc2c(c1)nc(Cc1ccc(Cl)cc1)n2C[C@@H]1CCCN2CCCC[C@H]12 | > 100

Source: ChEMBL document CHEMBL3351523 (Bioorg Med Chem, 2014)
